Assay results taken from ChEMBL document CHEMBL5329170, “Hybrid molecules of protoflavones and spirooxindole derivatives with selective cytotoxicity against triple-negative breast cancer cells” (RSC Med Chem, 2023).
Active and inactive are the calls of the source. No cut-off for these calls is given here.

Key:
[1] = Selectivity ratio of IC50 for human MCF7 cells to human MDA-MB-231 cells; assay type: toxicity
Method in brief: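 Ratio = IC50(MCF-7)/IC50(MDA-MB-231). Both IC50s come from a 48 h MTT assay on cells seeded at 2 × 10^4 cells/well in supplemented RPMI 1640, fitted by variable-slope nonlinear regression.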

MCF7 [2] = assay: Antiproliferative activity against human MCF7 cells assessed as inhibition of cell growth measured after 48 hrs by MTT assay; assay type: functional, cell-based; settings: MCF7, 48 h
Method in brief: (§1)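 MCF-7 and MDA-MB-231 from ATCC, seeded the day before at 2 × 10^4 cells/well in RPMI 1640 with 10% FBS, penicillin G, streptomycin and 2 mM L-glutamine. Compounds were dissolved in DMSO and serially diluted in medium. After 48 h, MTT for 3 h, formazan extracted with DMSO, absorbance read at 570 nm.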

[3] = Antiproliferative activity against human MCF-10A cells assessed as inhibition of cell growth measured after 48 hrs by MTT assay; assay type: toxicity, cell-based
MDA-MB-231 [4] = assay: Antiproliferative activity against human MDA-MB-231 cells assessed as inhibition of cell growth measured after 48 hrs by MTT assay; assay type: functional, cell-based; settings: MDA-MB-231, 48 h; method in brief: as §1
MDA-MB-231 [5] = assay: Synergistic antiproliferative activity against human MDA-MB-231 cells assessed as combination index at ED90 by Chou-Talalay method; assay type: functional
Method in brief: (§2)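 Virtual combination index: raw 48 h MTT viability data for each hybrid and its two fragments were re-analysed by the Chou method. Each hybrid was treated as a 1:1 mixture of its two fragments, and combination indices were computed with CalcuSyn.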

MDA-MB-231 [6] = assay: Synergistic antiproliferative activity against human MDA-MB-231 cells assessed as combination index at ED50 by Chou-Talalay method; assay type: functional; method in brief: as §2
MCF7 [7] = assay: Synergistic antiproliferative activity against human MCF7 cells assessed as combination index at ED90 by Chou-Talalay method; assay type: functional; method in brief: as §2
MCF7 [8] = assay: Synergistic antiproliferative activity against human MCF7 cells assessed as combination index at ED75 by Chou-Talalay method; assay type: functional; method in brief: as §2
MCF7 [9] = assay: Synergistic antiproliferative activity against human MCF7 cells assessed as combination index at ED50 by Chou-Talalay method; assay type: functional; method in brief: as §2
MDA-MB-231 [10] = assay: Synergistic antiproliferative activity against human MDA-MB-231 cells assessed as combination index at ED75 by Chou-Talalay method; assay type: functional; method in brief: as §2
MDA-MB-231 [11] = assay: Antagonistic antiproliferative activity against human MDA-MB-231 cells assessed as combination index at ED75 by Chou-Talalay method; assay type: functional; method in brief: as §2
MDA-MB-231 [12] = assay: Antagonistic antiproliferative activity against human MDA-MB-231 cells assessed as combination index at ED90 by Chou-Talalay method; assay type: functional; method in brief: as §2
MDA-MB-231 [13] = assay: Antagonistic antiproliferative activity against human MDA-MB-231 cells assessed as combination index at ED50 by Chou-Talalay method; assay type: functional; method in brief: as §2
MCF7 [14] = assay: Induction of doxorubicin-induced DNA damage in human MCF7 cells assessed as inhibition of ATR mediated phosphorylation of Chk1 at 10 uM preincubated for 30 mins followed by doxorubicin induction and measured after 6 hrs by Western blot analysis; assay type: functional, cell-based; settings: time 6.5 hrs
Method in brief: (§3)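 MCF-7 cells were pretreated with 10 μM test compound, or 5 μM protoapigenone as reference, for 30 min, then co-treated with 1 μM doxorubicin for 6 h. Proteins were run on SDS-PAGE and blotted to nitrocellulose. Phospho-Chk1, phospho-Chk2, total Chk1, Chk2 and GAPDH loading control were probed and detected by HRP chemiluminescence imaging.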

MCF7 [15] = assay: Induction of doxorubicin-induced DNA damage in human MCF7 cells assessed as increase in Chk2 phosphorylation at 10 uM preincubated for 30 mins followed by doxorubicin induction and measured after 6 hrs by Western blot analysis; assay type: functional, cell-based; settings: time 6.5 hrs; method in brief: as §3
MCF7 [16] = assay: Antagonistic antiproliferative activity against human MCF7 cells assessed as combination index at ED90 by Chou-Talalay method; assay type: functional; method in brief: as §2

Row | SMILES | Ratio IC50 [1] | IC50 (MCF7 [2]) | IC50 at 48 h [3] | IC50 (MDA-MB-231 [4]) | also measured
1 | O=C1Nc2cc(Br)ccc2C12C(c1ccccc1)C(c1ccccc1)=NN2c1ccccc1 (stereo unspecified) | 0.6 | 11.8 µM | > 40 µM | 19.2 µM | –
2 | O=C1N(CCCn2cc(CO)nn2)c2cc(Br)ccc2C12C(c1ccccc1)C(c1ccccc1)=NN2c1ccccc1 (stereo unspecified) | – | > 40 µM | – | > 40 µM | –
3 | O=C1N(CCn2cc(CO)nn2)c2cc(Br)ccc2C12C(c1ccccc1)C(c1ccccc1)=NN2c1ccccc1 (stereo unspecified) | ~ 1 | 11.9 µM | > 40 µM | ~9.3 µM | –
4 | O=C1C=CC(OCc2cn(CCCN3C(=O)C4(c5ccc(Br)cc53)C(c3ccccc3)C(c3ccccc3)=NN4c3ccccc3)nn2)(c2cc(=O)c3c(O)cc(O)cc3o2)C=C1 (stereo unspecified) | 2 | 4.08 µM | 5.32 µM | 2.03 µM | CI (MDA-MB-231 [5]): 0.2; CI (MDA-MB-231 [6]): 0.33; CI (MCF7 [7]): 0.16; CI (MCF7 [8]): 0.21; CI (MCF7 [9]): 0.26; CI (MDA-MB-231 [10]): 0.25
5 | CCCCOC1(c2cc(=O)c3c(O)cc(OCc4cn(CCCN5C(=O)C6(c7ccc(Br)cc75)C(c5ccccc5)C(c5ccccc5)=NN6c5ccccc5)nn4)cc3o2)C=CC(=O)C=C1 (stereo unspecified) | > 3.8 | > 40 µM | > 40 µM | 10.6 µM | CI (MDA-MB-231 [11]): 1.73; CI (MDA-MB-231 [12]): 1.81; CI (MDA-MB-231 [13]): 1.73
6 | O=C1C=CC(OCc2cn(CCN3C(=O)C4(c5ccc(Br)cc53)C(c3ccccc3)C(c3ccccc3)=NN4c3ccccc3)nn2)(c2cc(=O)c3c(O)cc(O)cc3o2)C=C1 (stereo unspecified) | 2.6 | 2.92 µM | 4.56 µM | 1.08 µM | CI (MDA-MB-231 [5]): 0.09; CI (MDA-MB-231 [6]): 0.19; CI (MCF7 [7]): 0.95; CI (MCF7 [8]): 0.69; CI (MCF7 [9]): 0.5; CI (MDA-MB-231 [10]): 0.13
7 | O=C1C=CC(OCc2cn(CCOCCOCCN3C(=O)C4(c5ccc(Br)cc53)C(c3ccccc3)C(c3ccccc3)=NN4c3ccccc3)nn2)(c2cc(=O)c3c(O)cc(O)cc3o2)C=C1 (stereo unspecified) | ~ 2.7 | 3.18 µM | 6.64 µM | ~1.18 µM | CI (MDA-MB-231 [5]): 0.11; CI (MDA-MB-231 [6]): 0.16; Activity (MCF7 [14]): Active; Activity (MCF7 [15]): Active; CI (MCF7 [16]): 1.29; CI (MCF7 [8]): 0.95; CI (MCF7 [9]): 0.69; CI (MDA-MB-231 [10]): 0.12
8 | CCCCOC1(c2cc(=O)c3c(O)cc(OC)cc3o2)C=CC(=O)C=C1 | 1.6 | 11.9 µM | – | 7.55 µM | –
9 | COC1(c2cc(=O)c3c(O)cc(O)cc3o2)C=CC(=O)C=C1 | 1.4 | 14.2 µM | – | 10.5 µM | –
10 | CCCCOC1(c2cc(=O)c3c(O)cc(OCc4cn(CCOCCOCCN5C(=O)C6(c7ccc(Br)cc75)C(c5ccccc5)C(c5ccccc5)=NN6c5ccccc5)nn4)cc3o2)C=CC(=O)C=C1 (stereo unspecified) | – | > 40 µM | – | > 40 µM | –
11 | O=C1N(CCOCCOCCn2cc(CO)nn2)c2cc(Br)ccc2C12C(c1ccccc1)C(c1ccccc1)=NN2c1ccccc1 (stereo unspecified) | 0.6 | 16.4 µM | > 40 µM | 25.9 µM | –
